# Bioassay records as filed in PubChem.
# Rtt109 HAT inh – inhibitors of C. albicans Rtt109/Vps75 HAT, primary screen, biochemical, ThioGlo CoA-SH fluorescence, plate reader; Histone acetyltransferase RTT109 (Candida albicans (strain SC5314 / ATCC MYA-2876)), …; purified Rtt109/Vps75, 4 h; inhibition, % at 34.9 µM; 330,000 compounds, 0.16% hits; AID 540336, 2011;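 active = inhibition of at least 50% in every replicate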
# Target sequence (Q5AAJ8 whole entry, looked up): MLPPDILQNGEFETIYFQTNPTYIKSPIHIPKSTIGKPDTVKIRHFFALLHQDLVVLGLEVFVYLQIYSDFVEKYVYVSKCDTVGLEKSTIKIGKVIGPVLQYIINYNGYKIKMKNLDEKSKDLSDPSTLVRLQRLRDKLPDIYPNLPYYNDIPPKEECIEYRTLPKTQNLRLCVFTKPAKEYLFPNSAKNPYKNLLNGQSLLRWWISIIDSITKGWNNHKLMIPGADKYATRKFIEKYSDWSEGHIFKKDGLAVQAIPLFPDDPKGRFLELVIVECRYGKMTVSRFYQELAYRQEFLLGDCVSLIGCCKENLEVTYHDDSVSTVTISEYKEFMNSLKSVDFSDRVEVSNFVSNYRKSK
# T cell modulator – modulators of CD8 T cell-vesicle binding, primary screen, mouse 2C CD8+ T cells, flow cytometry; 2C CD8+ T cell-vesicle binding; hits give low values; response (vesicle binding), % at 7 µM; 330,000 compounds, 0.068% hits; AID 2052, 2009;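 active = response, share of CD8 T cells binding vesicles, and their 90th percentile fluorescence all below set limits, cut at about 80% in these data, passing the limit was not always enough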;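 also: values below 100% mean blocked vesicle binding to the CD8+ T cells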
#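 Material: murine 2C transgenic CD8+ T lymphocytes / Also added: QL9-peptide-loaded Drosophila micro-vesicles bearing Ld, ICAM-1 and B7-1 / Schedule: binding step 1.5 h, 37 °C, antibody labelling 20 min, ice / Signal: flow cytometry, PE anti-B7-1 (FL2) versus Alexa647 anti-CD8 (FL8), PFA-fixed / Evaluation: percent CD8+ FL2 mean versus row control / Benchmarks: naked versus QL9-loaded vesicles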
# GRIN3A LBD mod – binders of NR3A ligand-binding domain, primary screen, biophysical, differential scanning fluorimetry, uHTS; NR3A LBD differential scanning fluorimetry, Tm shift; 0% = protein alone, 100% = glycine-bound protein; Tm shift relative to glycine control, % at 25 µM; 340,000 compounds, 2.5% hits;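 active = melting temperature shift of at least 10% of the positive control shift, at one fixed dose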
# GASC-1 inh – inhibitors of GASC-1 histone demethylase, primary screen, biochemical, fluorescence, DELFIA europium. GST-JMJD2C(1-420) H3K9me3 demethylation. inhibition, % at 2.35 µM. 330,000 compounds, 0.069% hits. AID 2099, 2009;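 active = more than half of a compound's replicate wells show inhibition beyond 50%, single wells judged on their own value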;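 also: signal counts dimethyl H3K9 product captured on neutravidin plate; 0% = median of DMSO wells and 100% = 0.3 times that DMSO median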
# * marks the source's active call; other numbers are inactive results; i = inactive; ? = inconclusive; · = no result shown; + = active, no number. This is a sample that favours compounds with a hit; in the whole collection about 2.8% have one here.
SMILES,Rtt109 HAT inh,T cell modulator,GRIN3A LBD mod,GASC-1 inh
CCOc1ccc(NC(=O)c2ccc(OC)cc2)cc1,-3.0,176.3,-15.4,9.8
Cc1ccc(NC(=O)CSc2nnc(NC(=O)C3CC3)s2)cc1,-0.7,461.1,2.1,4.4
CC(Nc1cccc2ccccc12)C(=O)N/N=C/c1ccc([N+](=O)[O-])cc1 (stereo not given),-4.3,718.4,22.1*,-5.3
CCc1ccc(C(=O)CSc2ncn[nH]2)cc1,+,221.3,3.8,-8.2
CC(C)=CC(=O)Nc1ccc(OCc2ccccc2)cc1,-0.1,362.5,28.4*,6.0
O=C(CSc1nnc(NC(=O)c2ccco2)s1)Nc1ccc(F)cc1F,-9.9,i,4.0,-2.2
Cc1ccc2nc(-c3ccc(NC(=O)CN4C(=O)NC(C)(c5ccc(OC(F)F)cc5)C4=O)cc3)sc2c1 (stereo not given),-10.3,235.9,34.6*,-2.0
C/C(=N\NC(=O)c1ccccc1O)C1C(=O)c2ccccc2C1=O,?,498.4,11.8*,17.7
O=C(CSc1nnc(Nc2ccccc2)s1)Nc1cccc(S(=O)(=O)N2CCCCC2)c1,10.6,201.7,16.4*,-25.2
O=C(C1CCCC1)N1CCC(CC2CC(c3cccc(Br)c3)=NO2)(C(=O)NCC2CCCCC2)CC1 (stereo not given),8.3,414.6,1.4,3.6
CCOc1cc(N2CCOCC2)c(OCC)cc1NS(=O)(=O)c1cc(NC(C)=O)ccc1OC,5.8,237.5,-0.7,-12.3
COc1ccc(C(=O)CNc2ccccc2Br)cc1,-0.5,282.8,17.3*,-7.9
O=C(Nc1ccc2nn(-c3ccccc3)nc2c1)c1ccc(Br)o1,3.2,694.2,18.9*,3.8
CC1CCc2cc(F)ccc2N1C(=O)CSc1nnc2c(n1)[nH]c1ccc(F)cc12 (stereo not given),0.7,393.5,24.4*,-1.1
CCOc1ccc2nc(NC(=O)CSc3ccc(Cl)cc3)sc2c1,5.5,176.9,10.2*,1.8
Fc1ccc2[nH]c3c(N4CCc5ccccc5C4)ncnc3c2c1,·,139.2,23.2*,3.8
COc1ccc(C(=O)Nn2c(C)nc3ccccc3c2=O)cc1,·,273.6,0.5,-1.0
O=C(NCc1csc2ccc(Cl)cc12)Nc1ccccc1,-12.0,297.2,22.6*,-0.2
Cc1cc(C)c2c(n1)SCC(=O)N2CC(=O)Nc1ccc(F)cc1,-6.3,357.4,-1.8,-7.5
COC(=O)/C=C1/SC(=NC(=O)c2cccc([N+](=O)[O-])c2)NC1=O,-16.9,378.3,15.2*,?
CCn1c2ccccc2c2cc(/C=N/NC(=O)c3ccncc3)ccc21,28.2,196.8,-0.8,4.9
CC1Cc2ccccc2N1C(=O)CSc1nnc2c(n1)[nH]c1ccccc12 (stereo not given),6.9,248.6,22.3*,-22.4
Cc1ccc2c(=O)cc(C(=O)NCc3ccccc3)oc2c1C,5.7,187.1,-3.5,0.5
Cc1cccc(C(=O)Nc2ccc(NC(=O)c3ccccc3)cc2)c1,2.7,175.2,-3.0,0.5
O=C(Nc1ccc2c(c1)oc1ccccc12)c1cccnc1,-13.7,84.0,16.9*,4.5
SMILES,Rtt109 HAT inh,T cell modulator,GRIN3A LBD mod,GASC-1 inh
CCOc1ccccc1OCCCCOc1ccccc1F,6.8,287.8,25.4*,3.7
COc1ccc2ccccc2c1C1NC(=O)NC(C)=C1[N+](=O)[O-] (stereo not given),5.1,180.7,0.3,-4.4
Cc1cccc(C)c1OCc1nnc(NC(=O)CSc2ccc(Cl)cc2)s1,-1.7,124.4,-0.3,6.9
N#C/C(=C\c1ccc([N+](=O)[O-])o1)c1nc2ccccc2[nH]1,·,406.1,22.2*,4.8
COc1ccc(NC2CCCN(C(=O)C3(C)CCCCC3)C2)cc1 (stereo not given),5.3,210.9,0.5,6.0
CC(=O)Nc1ccc(S(=O)(=O)N(C)CC(=O)OCC(=O)N2CCCC2=O)cc1,-14.6,377.3,16.9*,64.5
Nc1ccc(S(=O)(=O)NN=Cc2ccccc2[N+](=O)[O-])cc1,0.8,·,0.6,·
Cc1ccc(OCCNC(=O)CCNS(=O)(=O)c2ccc3ccccc3c2)cc1,-7.1,290.0,1.0,2.3
CCCCCCCCNCCS(=O)(=O)NCc1ccc(OC)cc1,-9.7,·,0.2,·
COC(=O)/C=C1\SC(=NC(=O)c2cccc(Cl)c2)NC1=O,16.2,141.5,9.4,-8.1
Cc1ccc2c(c1)N(CCC(=O)NCc1ccccn1)C(=O)CO2,-16.4,362.2,41.8*,0.4
O=C(CC(=O)NCc1ccccc1)NCc1ccccc1,-9.9,197.0,-0.7,-30.3
O=C(O)c1ccc(-c2nc(-c3ccccc3)cs2)cc1,1.2,214.8,3.0,-3.4
Cc1nc2ccc(C(=O)N/N=C/c3ccccc3O)cc2[nH]1,-4.4,233.8,-2.9,-23.2
CCOc1ccc(-c2ccc(/C=C3/C(=N)N4C=CSC4=NC3=O)o2)c([N+](=O)[O-])c1,-3.5,398.3,14.4*,0.8
CC(C)n1nccc1N(Cc1ccc(Br)cc1)S(=O)(=O)c1ccccc1,-18.6,200.1,-1.2,8.9
O=C(COC(=O)c1cccc(O)c1)Nc1ccc(N2CCOCC2)cc1,-8.9,163.0,1.1,-0.1
O=C(Nc1cccc(C(=O)Nc2ccc(Br)cc2)c1)c1ccccc1,0.3,164.9,27.3*,2.5
COC(=O)C[C@H](NC(=O)Cn1cnc2c(NCc3ccccc3)ncnc21)C(=O)OC,1.9,·,0.3,·
O=C(Nc1ccc2c(c1)CCCN2C(=O)c1ccco1)c1cc([N+](=O)[O-])ccc1Cl,-5.9,522.4,3.1,-19.7
O=C1OCCN1C(=O)[C@H]1[C@H](c2ccc(Cl)cc2)C(c2ccccc2)=NN1c1ccc(Br)cc1,-3.6,·,15.4*,·
O=C1CC(=O)N(Cc2ccco2)C(=O)N1,-5.1,470.3,1.4,52.4*
O=C(O)c1cc(O)c2c(c1)[C@@H]([C@H]1c3cc(C(=O)O)cc(O)c3C(=O)c3c(O[C@@H]4O[C@H](CO)[C@@H](O)[C@H](O)[C@H]4O)cccc31)c1cccc(OC3O[C@H](CO)[C@@H](O)[C@H](O)[C@H]3O)c1C2=O (stereo not given in full),-3.6,469.6,6.6,-49.3
N/C(=N\OC(=O)c1cccc(Br)c1)c1ccc(Br)cc1,6.4,463.4,23.1*,4.2
O=C(CCCCCN1C(=O)CCC1=O)Nc1ccc(Br)cc1F,5.1,195.7,11.4*,2.5
Cc1cccc(-n2c(CNC(=O)c3ccc(S(=O)(=O)N4CCCC4)cc3)n[nH]c2=S)c1,-15.8,82.2,0.5,-20.7
CCCCOC(=O)c1nc(Cl)c(Cl)c(N)c1Cl,1.6,201.2,12.6*,-8.1
